From ChEMBL document CHEMBL4251593, “Nontoxic combretafuranone analogues with high in vitro antibacterial activity” (Eur J Med Chem, 2018)
≈ marks a conversion by molar mass, not a printed value. Calls of active or inactive are those of the source. The rule behind the calls is not given here.

Columns and labels:
Staphylococcus aureus [1] = assay: Antibacterial activity against methicillin-resistant Staphylococcus aureus HK5996/08 clinical isolate after 48 hrs by microdilution assay; format: functional; settings: HK5996/08, 48 h
K562 [2] = assay: Induction of apoptosis in human K562 cells assessed as caspase 3/7 activity after 24 hrs by caspase-glo luminescent assay; format: cell-based; settings: K562, 24 h
Method in brief: (§1)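 Cells were seeded at 500 per well in their growth media and exposed to 12 concentrations from 40 µM to 1 nM, delivered from DMSO, in triplicate. After 24 h, caspase-3/7 activity was read by Caspase-Glo luminescence. Data were normalized and ED50 was fitted by variable-slope nonlinear regression.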

Aspergillus fumigatus = assay: Antifungal activity against Aspergillus fumigatus 231 up to 1 mM after 24 to 48 hrs by microdilution assay; format: functional, organism-based
Method in brief: (§2)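 Fungal microdilution following modified CLSI M27-A3/M38-A2, in RPMI 1640 with L-glutamine and 0.165 M MOPS at pH 7.0, with DMSO no more than 2% final. Compounds were 2-fold serially diluted from 2000 to 0.488 µmol/l. The inoculum was 5×10^3 cfu/ml. Incubation was at 35 °C, read visually at 24/48 h (T. mentagrophytes at 72/120 h). MIC was IC80 for yeasts and IC50 for filamentous fungi, determined twice in duplicate.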

[3] = system: Staphylococcus epidermidis; assay: Antibacterial activity against Staphylococcus epidermidis HK6966/08 clinical isolate after 24 hrs by microdilution assay; format: functional; settings: HK6966/08, 24 h
[4] = system: Trichophyton mentagrophytes; assay: Antifungal activity against Trichophyton mentagrophytes 445 up to 1 mM after 72 to 120 hrs by microdilution assay; format: functional, organism-based; method in brief: as §2
MCF7 = assay: Cytotoxicity against human MCF7 cells assessed as reduction in cell viability after 48 hrs by ATPlite-based luminescent assay; settings: MCF7, 48 h
Lichtheimia corymbifera = assay: Antifungal activity against Absidia corymbifera 272 up to 1 mM after 24 to 48 hrs by microdilution assay; format: functional, organism-based; method in brief: as §2
Candida parapsilosis = assay: Antifungal activity against Candida parapsilosis ATCC 22019 up to 1 mM after 24 to 48 hrs by microdilution assay; format: functional, organism-based; method in brief: as §2
TERT-RPE1 [5] = assay: Cytotoxicity against human RPE1 cells assessed as reduction in cell viability after 48 hrs by ATPlite-based luminescent assay; settings: RPE-1, 48 h
Method in brief: (§3)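 Cells were grown […] with 10% FBS, glutamax, NEAA and pen/strep at 37 °C, 5% CO2. Media were DMEM for RPE-1, HepG2 and BJ (BJ plus 10 ng/ml bFGF), F-12K for PC3, and IMDM for K562/HL-60. Cells were seeded at 500 per well and dosed from DMSO at 12 concentrations, 40 µM to 1 nM, in triplicate. After 48 h, intracellular ATP was read by luminescence. ED50 was obtained by variable-slope nonlinear regression.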

Nakaseomyces glabratus = assay: Antifungal activity against Candida glabrata 20/I clinical isolate up to 1 mM after 24 to 48 hrs by microdilution assay; format: functional, organism-based; method in brief: as §2
Clavispora lusitaniae = assay: Antifungal activity against Candida lusitaniae 2446/I clinical isolate up to 1 mM after 24 to 48 hrs by microdilution assay; format: functional, organism-based; method in brief: as §2
BJ = assay: Cytotoxicity against human BJ cells assessed as reduction in cell viability after 48 hrs by ATPlite-based luminescent assay; method in brief: as §3
HL-60 [6] = assay: Cytotoxicity against human HL60 cells assessed as reduction in cell viability after 48 hrs by ATPlite-based luminescent assay; settings: HL-60, 48 h; method in brief: as §3
Staphylococcus aureus [7] = assay: Antibacterial activity against Staphylococcus aureus ATCC 6538 after 48 hrs by microdilution assay; format: functional; settings: ATCC 6538, 48 h
Trichosporon asahii = assay: Antifungal activity against Trichosporon asahii 1188 clinical isolate up to 1 mM after 24 to 48 hrs by microdilution assay; format: functional, organism-based; method in brief: as §2
Candida tropicalis = assay: Antifungal activity against Candida tropicalis 156 clinical isolate up to 1 mM after 24 to 48 hrs by microdilution assay; format: functional, organism-based; method in brief: as §2
Klebsiella pneumoniae [8] = assay: Antibacterial activity against Klebsiella pneumoniae HK11750/08 clinical isolate after 24 hrs by microdilution assay; format: functional; settings: HK11750/08, 24 h
Pseudomonas aeruginosa [9] = assay: Antibacterial activity against Pseudomonas aeruginosa ATCC 9027 after 24 hrs by microdilution assay; format: functional; settings: ATCC 9027, 24 h
Method in brief: (§4)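 Broth microdilution in Mueller-Hinton medium buffered to pH 7.4 (±0.2), with DMSO as diluent at no more than 2% final. Compounds were tested as 2-fold serial dilutions from 2000 to 0.488 µmol/l. The inoculum was 0.5 McFarland (1.5×10^8 cfu/ml). Plates were held at 37 °C and read visually at 24 and 48 h. MIC was taken as 95% growth inhibition versus control, determined twice in duplicate.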

HepG2 [10] = assay: Induction of apoptosis in human HepG2 cells assessed as caspase 3/7 activity after 24 hrs by caspase-glo luminescent assay; format: cell-based; settings: HepG2, 24 h; method in brief: as §1
Pichia kudriavzevii [11] = assay: Antifungal activity against Candida krusei ATCC 6258 up to 1 mM after 24 to 48 hrs by microdilution assay; format: functional, organism-based; method in brief: as §2
Pichia kudriavzevii [12] = assay: Antifungal activity against Candida krusei E28 clinical isolate up to 1 mM after 24 to 48 hrs by microdilution assay; format: functional, organism-based; method in brief: as §2
Klebsiella pneumoniae [13] = assay: Antibacterial activity against Klebsiella pneumoniae HK14368/08 clinical isolate after 24 hrs by microdilution assay; format: functional; settings: HK14368/08, 24 h
HL-60 [14] = assay: Induction of apoptosis in human HL60 cells assessed as caspase 3/7 activity after 24 hrs by caspase-glo luminescent assay; format: cell-based; settings: HL-60, 24 h; method in brief: as §1
[15] = system: Staphylococcus epidermidis; assay: Antibacterial activity against Staphylococcus epidermidis HK6966/08 clinical isolate after 48 hrs by microdilution assay; format: functional; settings: HK6966/08, 48 h
Klebsiella pneumoniae [16] = assay: Antibacterial activity against Klebsiella pneumoniae HK14368/08 clinical isolate after 48 hrs by microdilution assay; format: functional; settings: HK14368/08, 48 h
K562 [17] = assay: Cytotoxicity against human K562 cells assessed as reduction in cell viability after 48 hrs by ATPlite-based luminescent assay; settings: K562, 48 h; method in brief: as §3
Escherichia coli [18] = assay: Antibacterial activity against Escherichia coli ATCC 8739 after 24 hrs by microdilution assay; format: functional; settings: ATCC 8739, 24 h; method in brief: as §4
Enterococcus sp. [19] = assay: Antibacterial activity against Enterococcus sp. HK14365/08 clinical isolate after 48 hrs by microdilution assay; format: functional; settings: HK14365/08, 48 h
Klebsiella pneumoniae [20] = assay: Antibacterial activity against Klebsiella pneumoniae HK11750/08 clinical isolate after 48 hrs by microdilution assay; format: functional; settings: HK11750/08, 48 h
TERT-RPE1 [21] = assay: Induction of apoptosis in human RPE1 cells assessed as caspase 3/7 activity after 24 hrs by caspase-glo luminescent assay; format: cell-based; settings: RPE-1, 24 h; method in brief: as §1
Staphylococcus aureus [22] = assay: Antibacterial activity against methicillin-resistant Staphylococcus aureus HK5996/08 clinical isolate after 24 hrs by microdilution assay; format: functional; settings: HK5996/08, 24 h
Candida albicans [23] = assay: Antifungal activity against Candida albicans ATCC 44859 up to 1 mM after 24 to 48 hrs by microdilution assay; format: functional, organism-based; method in brief: as §2
HepG2 [24] = assay: Cytotoxicity against human HepG2 cells assessed as reduction in cell viability after 48 hrs by ATPlite-based luminescent assay; settings: HepG2, 48 h; method in brief: as §3
Escherichia coli [25] = assay: Antibacterial activity against Escherichia coli ATCC 8739 after 48 hrs by microdilution assay; format: functional; settings: ATCC 8739, 48 h; method in brief: as §4
Enterococcus sp. [26] = assay: Antibacterial activity against Enterococcus sp. HK14365/08 clinical isolate after 24 hrs by microdilution assay; format: functional; settings: HK14365/08, 24 h
Pseudomonas aeruginosa [27] = assay: Antibacterial activity against Pseudomonas aeruginosa ATCC 9027 after 48 hrs by microdilution assay; format: functional; settings: ATCC 9027, 48 h; method in brief: as §4
PC-3 [28] = assay: Cytotoxicity against human PC3 cells assessed as reduction in cell viability after 48 hrs by ATPlite-based luminescent assay; settings: PC-3, 48 h; method in brief: as §3
Staphylococcus aureus [29] = assay: Antibacterial activity against Staphylococcus aureus ATCC 6538 after 24 hrs by microdilution assay; format: functional; settings: ATCC 6538, 24 h
Candida albicans [30] = assay: Antifungal activity against Candida albicans ATCC 90028 up to 1 mM after 24 to 48 hrs by microdilution assay; format: functional, organism-based; method in brief: as §2
PC-3 [31] = assay: Induction of apoptosis in human PC3 cells assessed as caspase 3/7 activity after 24 hrs by caspase-glo luminescent assay; format: cell-based; settings: PC-3, 24 h; method in brief: as §1

SMILES | MIC95 (Staphylococcus aureus [1]) [µM] | IC50 (K562 [2]) [µM] | MIC95 [3] [µM] | IC50 (MCF7) [µM] | IC50 (TERT-RPE1 [5]) [µM] | IC50 (BJ) [µM] | IC50 (HL-60 [6]) [µM] | MIC95 (Staphylococcus aureus [7]) [µM] | MIC95 (Klebsiella pneumoniae [8]) [µM] | MIC95 (Pseudomonas aeruginosa [9]) [µM] | IC50 (HepG2 [10]) [µM] | MIC95 (Klebsiella pneumoniae [13]) [µM] | IC50 (HL-60 [14]) [µM] | MIC95 [15] [µM] | MIC95 (Klebsiella pneumoniae [16]) [µM] | IC50 (K562 [17]) [µM] | MIC95 (Escherichia coli [18]) [µM] | MIC95 (Enterococcus sp. [19]) [µM] | MIC95 (Klebsiella pneumoniae [20]) [µM] | IC50 (TERT-RPE1 [21]) [µM] | further results
Cc1ccc(C2=C(c3ccc(Br)cc3)C(=O)OC2(CO)CO)cc1 | 500 (≈ 195 µg/mL) | > 40 | 62.5 (≈ 24.3 µg/mL) | > 40 | > 40 | > 40 | > 40 | 3.9 (≈ 1.52 µg/mL) | > 500 | > 500 | > 40 | > 500 | > 40 | 500 (≈ 195 µg/mL) | > 500 | > 40 | > 500 | > 500 | > 500 | > 40 | Activity (Aspergillus fumigatus): inactive; Activity [4]: inactive; Activity (Lichtheimia corymbifera): inactive; Activity (Candida parapsilosis): inactive; Activity (Nakaseomyces glabratus): inactive; Activity (Clavispora lusitaniae): inactive; Activity (Trichosporon asahii): inactive; Activity (Candida tropicalis): inactive; Activity (Pichia kudriavzevii [11]): inactive; Activity (Pichia kudriavzevii [12]): inactive; MIC95 (Staphylococcus aureus [22]): 250 µM (≈ 97.3 µg/mL); Activity (Candida albicans [23]): inactive; IC50 (HepG2 [24]): > 40 µM; MIC95 (Escherichia coli [25]): > 500 µM; MIC95 (Enterococcus sp. [26]): 500 µM (≈ 195 µg/mL); MIC95 (Pseudomonas aeruginosa [27]): > 500 µM; IC50 (PC-3 [28]): > 40 µM; MIC95 (Staphylococcus aureus [29]): 0.98 µM (≈ 0.381 µg/mL); Activity (Candida albicans [30]): inactive; IC50 (PC-3 [31]): > 40 µM
O=C1OCC(c2ccccc2)=C1c1ccc(Br)cc1 | 62.5 (≈ 19.7 µg/mL) | > 40 | 31.2 (≈ 9.85 µg/mL) | > 40 | > 40 | > 40 | > 40 | 15.6 (≈ 4.92 µg/mL) | > 1000 | > 1000 | > 40 | > 1000 | > 40 | 62.5 (≈ 19.7 µg/mL) | > 1000 | > 40 | > 1000 | > 1000 | > 1000 | > 40 | Activity (Aspergillus fumigatus): inactive; Activity [4]: inactive; Activity (Lichtheimia corymbifera): inactive; Activity (Candida parapsilosis): inactive; Activity (Nakaseomyces glabratus): inactive; Activity (Clavispora lusitaniae): inactive; Activity (Trichosporon asahii): inactive; Activity (Candida tropicalis): inactive; Activity (Pichia kudriavzevii [11]): inactive; Activity (Pichia kudriavzevii [12]): inactive; MIC95 (Staphylococcus aureus [22]): 31.2 µM (≈ 9.85 µg/mL); Activity (Candida albicans [23]): inactive; IC50 (HepG2 [24]): > 40 µM; MIC95 (Escherichia coli [25]): > 1000 µM; MIC95 (Enterococcus sp. [26]): > 1000 µM; MIC95 (Pseudomonas aeruginosa [27]): > 1000 µM; IC50 (PC-3 [28]): > 40 µM; MIC95 (Staphylococcus aureus [29]): 3.9 µM (≈ 1.23 µg/mL); Activity (Candida albicans [30]): inactive; IC50 (PC-3 [31]): > 40 µM
O=C1OCC(c2ccc(C(F)(F)F)cc2)=C1c1ccncc1 | 500 (≈ 153 µg/mL) | > 40 | 250 (≈ 76.3 µg/mL) | > 40 | > 40 | > 40 | > 40 | > 500 | > 500 | > 500 | > 40 | > 500 | > 40 | 250 (≈ 76.3 µg/mL) | > 500 | > 40 | > 500 | > 500 | > 500 | > 40 | MIC95 (Staphylococcus aureus [22]): 500 µM (≈ 153 µg/mL); IC50 (HepG2 [24]): > 40 µM; MIC95 (Escherichia coli [25]): > 500 µM; MIC95 (Enterococcus sp. [26]): > 500 µM; MIC95 (Pseudomonas aeruginosa [27]): > 500 µM; IC50 (PC-3 [28]): > 40 µM; MIC95 (Staphylococcus aureus [29]): > 500 µM; IC50 (PC-3 [31]): > 40 µM
